Hits are enriched below; roughly 3.4% of the tested compounds scored in any of these assays.
SIRT5 inh = inhibitors of human sirtuin-5 desuccinylase; inhibition, % at 15 µM; AID 652115; Q9NXA8; 1.1% of 330,000 active; Purified SirT5, succinyl-peptide AMC, trypsin-coupled fluorescence; in the data active = inhibition above about 15%
Target sequence (Q9NXA8 whole entry, looked up): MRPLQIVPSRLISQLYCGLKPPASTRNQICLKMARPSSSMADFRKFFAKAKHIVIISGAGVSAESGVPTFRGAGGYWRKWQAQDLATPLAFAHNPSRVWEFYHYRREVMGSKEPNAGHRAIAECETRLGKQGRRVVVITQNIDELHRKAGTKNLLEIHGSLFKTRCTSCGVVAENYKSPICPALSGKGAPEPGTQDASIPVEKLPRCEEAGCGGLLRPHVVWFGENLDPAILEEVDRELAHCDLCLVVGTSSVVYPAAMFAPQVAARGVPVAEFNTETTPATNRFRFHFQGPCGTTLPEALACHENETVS
Ecoli rRNA inh = inhibits bacterial ribosomal RNA function over humanized ribosomes; E. coli WT GFP vs humanized-ribosome RFP mutants, fluorescence, 24 h; hits give low values; DMSO median 0, no signal -100; GFP signal change (wild-type ribosome), % (concentration not given with the values); 1.6% of 350,000 active;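 active = significant combined selectivity score with lowered wild-type GFP, culture density cut under 30%, mutant RFP and density less affected; inactive = any of these conditions unmet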
E-sel inducer = E-selectin induction on HUVECs; P16581; HUVEC E-selectin immunofluorescence imaging; normalized: neutral wells 0, TNF-alpha wells 100; activation, % at 7.58 µM; 0.37% of 260,000 active; AID 686992;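 active = mean E-selectin-positive cell signal at least 10% of the positive control, reached in at least 60% of replicates, without over 20% cell loss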
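material = human umbilical vein endothelial cells (HUVEC), E-selectin induction | quantity = 3,000 cells/well | medium = EGM-2 growth medium on 0.1% gelatin-coated wells | technique = immunofluorescence imaging | read-out basis = % PE-positive cells | control set = TNF-alpha positive control, DMSO neutral control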
S100A4 MyoIIA = blocks human S100A4 binding to myosin IIA peptide. S100A4/TAMRA-MyoIIA peptide fluorescence polarization. inhibition, % at 10.7 µM. 0.14% of 360,000 active;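 active = mean inhibition of at least 70% across replicates, with every replicate also reaching that level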
Target sequence (P26447 whole entry, looked up): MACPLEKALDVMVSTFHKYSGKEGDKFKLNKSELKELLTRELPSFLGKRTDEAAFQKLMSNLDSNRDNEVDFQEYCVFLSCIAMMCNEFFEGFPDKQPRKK
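Test system: S100A4 monomer protein; Medium: HEPES pH 7.2 with CaCl2, KCl, NaCl, DTT, Triton; Probe or stimulus: TAMRA-labelled myosin IIA heavy-chain peptide probe, 5 nM; Doses: one dose per compound; Times: polarization read 5 min after assay mix addition, stable 5–60 min; Benchmarks: neutral control DMSO, positive control TFP.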
ERAP1 HTS inh = ERAP1 (human) enzyme inhibition | 0.15% of 340,000 active | inhibition, % at 10.7 µM | Q9NZ08 | recombinant ERAP1, Leu-AMC fluorescence, 60 min;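 active = mean replicate inhibition of at least 30%, or all replicates individually reaching that 30% level; inactive = mean below 30% and not every replicate reaching it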;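 note: 0% = neutral control wells and 100% = L-leucinethiol positive control wells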
MLL AF4-AF9 inh = MLL-AF4/AF9 protein interaction inhibition; P42568; AlphaScreen, biotin-AF4 peptide binding to FLAG-AF9; inhibition, % at 10 µM; 0.47% of 350,000 active;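 active = every replicate reaching a set inhibition limit, whatever the replicate mean, cut at about 25% in these data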;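 note: 0% = plate neutral control median and 100% = total signal loss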
* hit, by the source's call.

Results for CC1CCCC(NC(=O)COC(=O)Cc2ccc(Cl)cc2)C1C (centres undefined) ?
SIRT5 inh: 1; Ecoli rRNA inh: -11; E-sel inducer: 1; S100A4 MyoIIA: -8; ERAP1 HTS inh: -1; MLL AF4-AF9 inh: -1

What do the screens show for `CCCNC(=O)N1[C@H](CO)[C@H](c2ccccc2)C12CN(C(=O)c1cccnc1)C2`?
SIRT5 inh: -2; Ecoli rRNA inh: 1; E-sel inducer: 0; S100A4 MyoIIA: 0; ERAP1 HTS inh: 0; MLL AF4-AF9 inh: -11

How did C[C@H](CO)N1C[C@H](C)[C@H](CN(C)C(=O)Nc2cccc3ccccc23)Oc2c(NC(=O)c3ccncc3)cccc2C1=O do in these assays?
SIRT5 inh: -5; Ecoli rRNA inh: -12; E-sel inducer: -7; S100A4 MyoIIA: 2; ERAP1 HTS inh: 3; MLL AF4-AF9 inh: -1

How did Cc1ccc(S(=O)(=O)CC(=O)Nc2ccc3nc(C)sc3c2)cc1 do in these assays?
SIRT5 inh: 24*; Ecoli rRNA inh: -18; S100A4 MyoIIA: -2; ERAP1 HTS inh: 2; MLL AF4-AF9 inh: 1

What do the screens show for `O=C(Nc1ccccc1N1CCCCC1)C1=COCCO1`?
SIRT5 inh: 4; Ecoli rRNA inh: -55; E-sel inducer: 35*; S100A4 MyoIIA: -3; ERAP1 HTS inh: -1; MLL AF4-AF9 inh: 3

Results for O=C(Cn1cnc2ccccc21)c1ccc(Br)cc1 ?
SIRT5 inh: 0; Ecoli rRNA inh: -28*; E-sel inducer: -1; S100A4 MyoIIA: -6; ERAP1 HTS inh: 0; MLL AF4-AF9 inh: 3

Results for CCCCN(Cc1cccs1)S(=O)(=O)c1ccc(-c2ccc(=O)[nH]n2)s1 ?
SIRT5 inh: 0; Ecoli rRNA inh: -1; S100A4 MyoIIA: 15; ERAP1 HTS inh: -6; MLL AF4-AF9 inh: 0

Results for Cc1nc([N+](=O)[O-])c(Br)n1Cc1ccccc1 ?
SIRT5 inh: 0; Ecoli rRNA inh: -39; E-sel inducer: 0; S100A4 MyoIIA: -3; MLL AF4-AF9 inh: -4

How did OCCN1CCN(CCCN2c3ccccc3Sc3ccc(C(F)(F)F)cc32)CC1 do in these assays?
SIRT5 inh: -11; Ecoli rRNA inh: -62; E-sel inducer: 0; S100A4 MyoIIA: 2; ERAP1 HTS inh: 23; MLL AF4-AF9 inh: 18

What do the screens show for `Cc1cccn2c(=O)c3cc(C(=O)NCC4CCCO4)c(=N)n(Cc4cccnc4)c3nc12` (centres undefined)?
SIRT5 inh: -112; Ecoli rRNA inh: -5; S100A4 MyoIIA: -3; ERAP1 HTS inh: 105*

Results for C[C@@H]1CN([C@H](C)CO)C(=O)c2cc(-c3ccc(F)cc3)cnc2O[C@H]1CN(C)C(=O)c1ccncc1 ?
Ecoli rRNA inh: 1; E-sel inducer: 0

What do the screens show for `O=C(N/N=C/c1ccccn1)c1cccs1`?
SIRT5 inh: -1; Ecoli rRNA inh: -24*; E-sel inducer: -1; S100A4 MyoIIA: 5; ERAP1 HTS inh: 0; MLL AF4-AF9 inh: -8

What do the screens show for `CC1CN(S(=O)(=O)c2cccc(C(=O)Nc3cc(Cl)ccc3N3CCOCC3)c2)CC(C)O1` (centres undefined)?
SIRT5 inh: -1; Ecoli rRNA inh: 0; E-sel inducer: -2; S100A4 MyoIIA: -1; ERAP1 HTS inh: 2; MLL AF4-AF9 inh: 1

Results for O=C(C[C@@H]1CC[C@@H](NC(=O)c2ccc(F)cc2)[C@H](CO)O1)NCCc1ccncc1 ?
SIRT5 inh: 1; Ecoli rRNA inh: 1; E-sel inducer: 0; S100A4 MyoIIA: 10; ERAP1 HTS inh: 1; MLL AF4-AF9 inh: 1

What do the screens show for `CC(=O)Nc1ccc(S(=O)(=O)/N=C2/NC(=O)/C(=C\c3ccco3)S2)cc1`?
SIRT5 inh: 15*; Ecoli rRNA inh: 7; S100A4 MyoIIA: -11; ERAP1 HTS inh: 11; MLL AF4-AF9 inh: -3

What do the screens show for `Cc1cc(C=O)c(C)n1-c1ccc(Cl)c(C(=O)O)c1`?
SIRT5 inh: 7; Ecoli rRNA inh: 9; S100A4 MyoIIA: -5; ERAP1 HTS inh: 32*; MLL AF4-AF9 inh: -9

What do the screens show for `COc1ccc(NC(=O)Nc2ccc3c(c2)C(=O)N([C@@H](C)CO)C[C@@H](C)[C@@H](CN(C)C(=O)Nc2ccc4c(c2)OCO4)OCCCC[C@@H](C)O3)cc1`?
SIRT5 inh: 10; Ecoli rRNA inh: -1; E-sel inducer: 0; S100A4 MyoIIA: -34; ERAP1 HTS inh: 0; MLL AF4-AF9 inh: 5

Assay outcomes: PubChem BioAssay, Broad Institute
